Columns and labels:
[1] = molecular target: T1, Transient receptor potential cation channel subfamily V member 1 (Rattus norvegicus, UniProt O35433); assay: Displacement of [3H]RTX from rat TRPV1 expressed in CHO cells; type: cell-based
Summary of the method: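 Binding competition against [³H]RTX on rat TRPV1 heterologously expressed in CHO cells. Mean ± SEM from three or more experiments.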

[2] = molecular target: Transient receptor potential cation channel subfamily V member 1 (Rattus norvegicus) (UniProt O35433); assay: Agonist activity at rat TRPV1 expressed in CHO cells assessed as increase of capsaicin-induced calcium uptake relative to capsaicin; type: functional, cell-based
Summary of the method: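 ⁴⁵Ca²⁺ uptake in CHO cells heterologously expressing rat TRPV1. Agonist efficacy is given as % of the maximal calcium uptake induced by 300 nM capsaicin. Mean ± SEM from three or more experiments.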

[3] = molecular target: Transient receptor potential cation channel subfamily V member 1 (Rattus norvegicus) (UniProt O35433); assay: Partial antagonist activity at rat TRPV1 expressed in CHO cells assessed as inhibition of capsaicin-induced calcium uptake; type: functional, cell-based; details: concentration not given here
Summary of the method: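 ⁴⁵Ca²⁺ uptake antagonism assay in CHO cells heterologously expressing rat TRPV1. The value is the extent of partial antagonism of capsaicin-induced uptake. Mean ± SEM from three or more experiments.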

[4] = molecular target: T1, Transient receptor potential cation channel subfamily V member 1; assay: Agonist activity at rat TRPV1 expressed in CHO cells assessed as increase of capsaicin-induced calcium uptake; type: functional, cell-based
Summary of the method: (§1)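 Functional ⁴⁵Ca²⁺ uptake assay in CHO cells heterologously expressing rat TRPV1. Values are mean ± SEM from three or more experiments.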

[5] = molecular target: T1, Transient receptor potential cation channel subfamily V member 1; assay: Antagonist activity at rat TRPV1 expressed in CHO cells assessed as inhibition of capsaicin-induced calcium uptake; type: functional, cell-based; summary of the method: as §1

Transient receptor potential cation channel subfamily V member 1 (Rattus norvegicus), sequence (O35433 whole entry): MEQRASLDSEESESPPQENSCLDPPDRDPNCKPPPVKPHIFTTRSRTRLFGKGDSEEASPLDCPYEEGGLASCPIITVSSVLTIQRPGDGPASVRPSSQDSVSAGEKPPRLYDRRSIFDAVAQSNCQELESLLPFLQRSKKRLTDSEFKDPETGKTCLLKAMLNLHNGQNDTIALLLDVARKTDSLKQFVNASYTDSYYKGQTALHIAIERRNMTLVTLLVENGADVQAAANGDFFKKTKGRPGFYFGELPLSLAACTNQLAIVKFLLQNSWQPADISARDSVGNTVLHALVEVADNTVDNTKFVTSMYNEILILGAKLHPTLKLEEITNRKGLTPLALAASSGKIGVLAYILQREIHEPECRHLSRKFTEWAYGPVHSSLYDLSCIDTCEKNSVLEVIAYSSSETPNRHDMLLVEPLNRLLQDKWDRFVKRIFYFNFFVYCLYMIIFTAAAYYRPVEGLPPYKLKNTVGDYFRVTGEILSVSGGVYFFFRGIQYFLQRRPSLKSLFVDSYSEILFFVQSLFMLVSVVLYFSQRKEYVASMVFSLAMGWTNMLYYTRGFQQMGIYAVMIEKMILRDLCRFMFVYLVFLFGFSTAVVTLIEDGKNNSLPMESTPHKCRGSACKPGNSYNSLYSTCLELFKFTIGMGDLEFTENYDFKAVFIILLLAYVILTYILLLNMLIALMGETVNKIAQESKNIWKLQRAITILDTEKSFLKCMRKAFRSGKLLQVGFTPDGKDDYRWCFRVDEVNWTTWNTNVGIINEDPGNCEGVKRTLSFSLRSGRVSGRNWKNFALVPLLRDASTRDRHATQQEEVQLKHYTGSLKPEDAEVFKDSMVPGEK
T1 sequence (O35433 whole entry): as above

SMILES | Ki [1] [nM] | Activity [2] [%] | inhibition [3] [%] | EC50 ([4]; read-out: EC50) [nM] | Ki ([5]; cho) | EC50 ([4]; cho) | Ki ([5]; read-out: Ki) [nM]
CC(C)(C)C(=O)OCC(CNC(=O)Cc1ccc(O)c(Br)c1)Cc1ccc(C(C)(C)C)cc1 (stereo not given) | 25.1 | 72 | 38 |  |  |  | 
COc1cc(CC(=O)NCC(COC(=O)C(C)(C)C)Cc2ccc(C(C)(C)C)cc2)ccc1N (stereo not given) | 108 |  |  | 22.9 | Not Active |  | 
COc1cc(CC(=O)NCC(COC(=O)C(C)(C)C)Cc2ccc(C(C)(C)C)cc2)cc(I)c1O (stereo not given) | 22 |  |  |  |  | Not Active | 2.8
COc1cc(CC(=O)NCc2ccc(C(C)(C)C)cc2)c(Br)cc1OC(C)=O | 393 | 60 | 59 |  |  |  | 
COc1cc(CC(=O)NCc2ccc(C(C)(C)C)cc2)cc(Cl)c1O | 164 | 25 | 66 |  |  |  | 
COc1cc(CC(=O)NCC(COC(=O)C(C)(C)C)Cc2ccc(C(C)(C)C)cc2)c(Cl)cc1O (stereo not given) | 37.6 | 61 | 39 |  |  |  | 
COc1cc(CC(=O)NCc2ccc(C(C)(C)C)cc2)c(Cl)cc1O | 486 |  |  | 135 | Not Active |  | 
COc1cc(CC(=O)NCC(COC(=O)C(C)(C)C)Cc2ccc(C(C)(C)C)cc2)cc(Cl)c1OC(C)=O (stereo not given) | 21 | 28 | 58 |  |  |  | 
COc1cc(CC(=O)NCc2ccc(C(C)(C)C)cc2)c(Cl)cc1OC(C)=O | 388 | 83 | 62 |  |  |  | 
COc1cc(CC(=O)NCC(COC(=O)C(C)(C)C)Cc2ccc(C)c(C)c2)c(I)cc1O (stereo not given) | 116 | 23 | 53 |  |  |  | 
COc1cc(CC(=O)NCC(COC(=O)C(C)(C)C)Cc2ccc(C(C)(C)C)cc2)ccc1O (stereo not given) | 13.1 |  |  | 4.08 | Not Active |  | 
COc1cc(CC(=O)NCc2ccc(C(C)(C)C)cc2)c(Br)cc1O | 364 | 37 | 42 |  |  |  | 
COc1cc(CC(=O)NCC(COC(=O)C(C)(C)C)Cc2ccc(C(C)(C)C)cc2)c(I)cc1OC(C)=O (stereo not given) | 19.5 |  |  |  |  | Not Active | 53
COc1cc(CC(=O)NCC(COC(=O)C(C)(C)C)Cc2ccc(C(C)(C)C)cc2)ccc1NS(C)(=O)=O (stereo not given) | 84.5 | 72 | 15 |  |  |  | 
COc1cc(CC(=O)NCc2ccc(C(C)(C)C)cc2)c(I)cc1O | 850 | 17 | 55 |  |  |  | 
COc1cc(CC(=O)NCC(COC(=O)C(C)(C)C)Cc2ccc(C)c(C)c2)cc(Br)c1O (stereo not given) | 56.4 | 43 | 62 |  |  |  | 
COc1cc(CC(=O)NCC(COC(=O)C(C)(C)C)Cc2ccc(C(C)(C)C)cc2)c(Br)cc1NS(C)(=O)=O (stereo not given) | 42.9 | 14 | 64 |  |  |  | 
COc1cc(CC(=O)NCC(COC(=O)C(C)(C)C)Cc2ccc(C(C)(C)C)cc2)cc(Br)c1OC(C)=O (stereo not given) | 13.6 |  |  |  |  | Not Active | 72
COc1cc(CC(=O)NCC(COC(=O)C(C)(C)C)Cc2ccc(C)c(C)c2)cc(I)c1OC(C)=O (stereo not given) | 4530 | 12 | 59 |  |  |  | 
CC(C)(C)C(=O)OCC(CNC(=O)Cc1cc(Cl)c(O)c(Cl)c1)Cc1ccc(C(C)(C)C)cc1 (stereo not given) | 9.3 |  |  |  |  | Not Active | 4.26
COc1cc(CC(=O)NCc2ccc(C(C)(C)C)cc2)c(I)cc1OC(C)=O | 378 | 8 | 85 |  |  |  | 
COc1cc(CC(=O)NCC(COC(=O)C(C)(C)C)Cc2ccc(C(C)(C)C)cc2)c(Br)cc1O (stereo not given) | 25.3 | 21 | 76 |  |  |  | 

SMILES | Ki [1] [nM] | Activity [2] [%] | inhibition [3] [%] | EC50 ([4]; read-out: EC50) [nM] | Ki ([5]; cho) | EC50 ([4]; cho) | Ki ([5]; read-out: Ki) [nM]
COc1cc(CC(=O)NCC(COC(=O)C(C)(C)C)Cc2ccc(C(C)(C)C)cc2)c(Cl)cc1OC(C)=O (stereo not given) | 25.1 | 53 | 36 |  |  |  | 
COc1cc(CC(=O)NCC(COC(=O)C(C)(C)C)Cc2ccc(C(C)(C)C)cc2)cc(I)c1OC(C)=O (stereo not given) | 20.3 |  |  |  |  | Not Active | 19.1
COc1cc(CC(=O)NCc2ccc(C(C)(C)C)cc2)cc(I)c1OC(C)=O | 94 |  |  |  |  | Not Active | 47.9
COc1cc(CC(=O)NCC(COC(=O)C(C)(C)C)Cc2ccc(C(C)(C)C)cc2)cc(Br)c1O (stereo not given) | 9.4 |  |  |  |  | Not Active | 8.77
COc1cc(CC(=O)NCC(COC(=O)C(C)(C)C)Cc2ccc(C(C)(C)C)cc2)cc(Br)c1N (stereo not given) | 79.1 |  |  |  |  | Not Active | 3.4
COc1cc(CC(=O)NCc2ccc(C(C)(C)C)cc2)cc(Cl)c1OC(C)=O | 205 | 22 |  |  |  |  | 570
COc1cc(CC(=O)NCC(COC(=O)C(C)(C)C)Cc2ccc(C(C)(C)C)cc2)cc(Cl)c1O (stereo not given) | 31 | 25 | 76 |  |  |  | 
COc1cc(CC(=O)NCC(COC(=O)C(C)(C)C)Cc2ccc(C(C)(C)C)cc2)c(Br)cc1OC(C)=O (stereo not given) | 34.9 | 22 | 63 |  |  |  | 
COc1cc(CC(=O)NCC(COC(=O)C(C)(C)C)Cc2ccc(C(C)(C)C)cc2)c(I)cc1O (stereo not given) | 20.9 |  |  |  |  | Not Active | 13.5
CC(C)(C)C(=O)OCC(CNC(=O)Cc1cc(Cl)c(N)c(Cl)c1)Cc1ccc(C(C)(C)C)cc1 (stereo not given) | 9.43 |  |  |  |  | Not Active | 3.96
COc1cc(CC(=O)NCC(COC(=O)C(C)(C)C)Cc2ccc(C)c(C)c2)cc(I)c1O (stereo not given) | 1630 | 6 |  |  |  |  | 225
COc1cc(CC(=O)NCc2ccc(C(C)(C)C)cc2)ccc1O | 667 |  |  | 82 | Not Active |  | 
COc1cc(CC(=O)NCc2ccc(C(C)(C)C)cc2)cc(Br)c1OC(C)=O | 166 | 9 | 89 |  |  |  | 
CC(C)(C)C(=O)OCC(CNC(=O)Cc1cc(Br)c(O)c(Br)c1)Cc1ccc(C(C)(C)C)cc1 (stereo not given) | 20.2 |  |  |  |  | Not Active | 10.7
CC(C)(C)C(=O)OCC(CNC(=O)Cc1cc(Br)c(N)c(Br)c1)Cc1ccc(C(C)(C)C)cc1 (stereo not given) | 11.3 |  |  |  |  | Not Active | 4.3
CC(C)(C)C(=O)OCC(CNC(=O)Cc1ccc(N)c(Cl)c1)Cc1ccc(C(C)(C)C)cc1 (stereo not given) | 790 | 85 | 24 |  |  |  | 
COc1cc(CC(=O)NCc2ccc(C(C)(C)C)cc2)cc(Br)c1O | 91 | 11 |  |  |  |  | 168
CC(C)(C)C(=O)OCC(CNC(=O)Cc1cc(Br)cc(Br)c1)Cc1ccc(C(C)(C)C)cc1 (stereo not given) | 210 |  |  |  |  | Not Active | 108
COc1cc(CC(=O)NCc2ccc(C(C)(C)C)cc2)cc(I)c1O | 89 |  |  |  |  | Not Active | 17.2
CC(C)(C)C(=O)OCC(CNC(=O)Cc1ccc(N)c(Br)c1)Cc1ccc(C(C)(C)C)cc1 (stereo not given) | 57 | 59 | 27 |  |  |  | 
CCCCCCCCC(=O)NCc1cc(OC)c(O)cc1I |  |  |  |  |  | Not Active | 
COc1cc(CC(=O)NCC(COC(=O)C(C)(C)C)Cc2ccc(C(C)(C)C)cc2)cc(Cl)c1N (stereo not given) | 33.5 |  |  |  |  | Not Active | 4.09
